Measurements gathered from unrelated publications.
Effect on: cell growth or viability

Structure (SMILES)	cell line	test	setting	quantity	result
C[C@H]1CN(c2ccncc2NC(=O)c2ccc(F)c(-c3c(F)cccc3F)n2)C[C@@H](N)[C@@H]1O	RPMI-8226	thymidine uptake		GI50	0.156 µM
CCOP(=S)(OCC)Oc1nc(Cl)c(Cl)cc1Cl	ReNcell VM	imaging	24 h	IC50	~11.6 µM
O=C(O)CCCc1ccc(N(CCCl)CCCl)cc1	OVCAR-3	CCK-8	48 h	IC50	29.4 µM
Cc1cc(N(CCOS(C)(=O)=O)CCOS(C)(=O)=O)ccc1C=O	ACHN			IC50	0.263 µg/mL
CC(C)C[C@H](NC(=O)OCc1ccccc1)C(=O)N[C@@H](CC(C)C)C(=O)N[C@@H](CC(C)C)C(=O)C(=O)Nc1cccc2ncccc12	RPMI-8226	MTS	72 h	IC50	0.134 µM
CCCCC/C=C\C/C=C\C/C=C\C/C=C\CCCC(=O)NCCO	ReNcell VM	imaging	24 h	IC50	~11.4 µM
CC(C)C[C@H](NC(=O)OCc1ccccc1)C(=O)N[C@@H](Cc1ccccc1)C(=O)N[C@@H](CC(C)C)C(=O)C(=O)Nc1ccccc1	RPMI-8226	MTS	72 h	IC50	0.843 µM
COc1cc2c3c(n(CCCNCCO)c(=O)c2cc1OC)-c1cc2c(cc1C3=O)OCO2	OVCAR-3			GI50	0.5 µM
